Results on two compounds are retold here after ChEMBL document CHEMBL2434958, “Identification of a novel series of orexin receptor antagonists with a distinct effect on sleep architecture for the treatment of insomnia” (J Med Chem, 2013).

The test system of data set [1] is Mus musculus. The experiment in a line: Induction of sleep in C57BL/6 mouse assessed as increase in non-rapid eye movement at 50 mg/kg, po measured during 4 hrs by EEG/EMG analysis relative to vehicle-treated control. It counts as functional, organism-based. The arrangement: dose 50 mg/kg. A digest of the protocol:
(§1)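 Male C57Bl/6 mice with implanted cortical EEG screw electrodes and EMG, recovered 2 weeks, 12 h/12 h light/dark cycle. Crossover: vehicle (0.5% methylcellulose, 10 mL/kg po) on day 2, compound po on day 3, each given 5–15 min before lights-off. 23 h recordings; EEG filtered 0.3–30 Hz, EMG 5–30 Hz; 10 s epochs scored as wake, NREM or REM from EEG/EMG and infrared motility.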

Data set [2] in a line: Drug uptake in C57BL/6 mouse blood at 50 mg/kg after 1 hr by LC-MS/MS analysis. Conditions: read-out: Drug uptake. The arrangement: dose 50 mg/kg. Type of data set: ADME, organism-based. Summed up: (§2)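 Satellite PK group: oral gavage of 50 mg/kg suspended in 0.5% w/v methylcellulose in water, 10 mL/kg. Blood and brain taken after decapitation at 15 and 60 min post-dose, n = 3 mice per time point, stored at −20 °C. Brain homogenised in 2 mM KH₂PO₄; acetonitrile quench with internal standard; LC/MS/MS against six-level calibration curve. Mean ± SD reported.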

The next data set addresses T1, Orexin receptor type 2 (Mus musculus, UniProt P58308).
T1 sequence (P58308 whole entry): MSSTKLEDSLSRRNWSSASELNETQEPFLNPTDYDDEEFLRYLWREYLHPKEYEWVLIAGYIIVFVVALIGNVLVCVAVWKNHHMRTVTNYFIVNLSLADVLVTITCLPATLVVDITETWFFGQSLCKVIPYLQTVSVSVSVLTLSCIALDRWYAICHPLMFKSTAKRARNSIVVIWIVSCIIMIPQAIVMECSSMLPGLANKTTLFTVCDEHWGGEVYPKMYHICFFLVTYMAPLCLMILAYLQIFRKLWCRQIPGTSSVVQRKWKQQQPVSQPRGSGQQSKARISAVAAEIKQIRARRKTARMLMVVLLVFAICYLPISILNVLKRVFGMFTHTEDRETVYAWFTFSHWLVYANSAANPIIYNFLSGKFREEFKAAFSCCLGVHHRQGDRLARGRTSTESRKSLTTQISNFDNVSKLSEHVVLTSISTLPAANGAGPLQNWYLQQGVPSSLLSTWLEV
The experiment in a line: Antagonist activity at mouse OX2 receptor expressed in HEK cells assessed as inhibition of orexin A-induced Ca2+ accumulation after 1 hr by Fluo-4-AM staining-based FLIPR assay. Type of data set: functional, cell-based, HEK293.

For data set [3], the target named is T2, Orexin/Hypocretin receptor type 1 (Mus musculus, UniProt P58307).
T2 sequence (P58307 whole entry): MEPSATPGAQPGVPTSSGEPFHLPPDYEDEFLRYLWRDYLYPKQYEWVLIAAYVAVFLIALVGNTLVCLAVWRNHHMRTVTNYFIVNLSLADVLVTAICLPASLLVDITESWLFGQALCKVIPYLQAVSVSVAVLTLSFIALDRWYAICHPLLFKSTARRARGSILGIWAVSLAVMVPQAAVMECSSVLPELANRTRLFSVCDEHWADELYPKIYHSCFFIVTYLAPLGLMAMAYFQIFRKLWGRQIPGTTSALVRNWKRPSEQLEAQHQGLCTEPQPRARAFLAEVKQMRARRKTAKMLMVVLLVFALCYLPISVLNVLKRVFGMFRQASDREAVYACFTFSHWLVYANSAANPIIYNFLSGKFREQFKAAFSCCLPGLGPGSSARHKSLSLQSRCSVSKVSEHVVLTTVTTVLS
The experiment in a line: Antagonist activity at mouse OX1 receptor expressed in CHO cells assessed as inhibition of orexin A-induced Ca2+ accumulation after 1 hr by Fluo-4-AM staining-based FLIPR assay. Type of data set: functional, cell-based.

Data set [4] deals with Brain. As to the kind of experiment: Fraction unbound in C57BL/6 mouse brain at 50 mg/kg, po after 1 hr by LC-MS/MS analysis. It counts as ADME, organism-based. The arrangement: dose 50 mg/kg, route oral. The note with it: in vivo. A digest of the protocol:
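Unbound fraction assessed in mouse brain homogenate by a slightly adapted literature method, measured separately from the dosed animals. Free brain level obtained by multiplying fraction unbound by brain concentration from the 50 mg/kg po satellite group at 60 min. Mean ± SD, n = 3.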

Data set [5] concerns Brain. As to the kind of experiment: Drug uptake in C57BL/6 mouse brain at 50 mg/kg after 1 hr by LC-MS/MS analysis. Type of data set: ADME, organism-based. The note with it: in vivo. The arrangement: dose 50 mg/kg. A digest of the protocol: as §2
A short description of data set [6]: Cmax in C57BL/6 mouse blood at 3 mg/kg, po. It counts as ADME, organism-based. Set-up: dose 3 mg/kg, route oral. Summed up: (§3)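 Cassette PK in male C57BL/6 mice (20–30 g), up to five test compounds plus one reference. Iv 1 mg/kg in NMP/blank plasma 10/90 v/v, 5 mL/kg, saphenous vein. Oral 3 mg/kg suspended in 0.5% w/v carboxymethylcellulose in water/Tween 80 (99.5/0.5), 10 mL/kg gavage. Blood sampled 5 min (iv) or 15 min (po) to 24 h, n = 3 per time point, measured by LC/MS/MS.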

Data set [7] has as its system Mus musculus. As to the kind of experiment: Induction of sleep in C57BL/6 mouse assessed as increase in total sleep time at 50 mg/kg, po measured during first 4 hrs by EEG/EMG analysis relative to vehicle-treated control.
Data set [8] concerns Mus musculus. As to the kind of experiment: Effect on locomotion in C57BL/6 mouse assessed as reduction of motility at 50 mg/kg, po measured up to 4 hrs. It counts as functional, organism-based. Set-up: dose 50 mg/kg. A digest of the protocol: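 Mice habituated, then dosed orally immediately before lights-off (15:00, start of active phase); vehicle 0.5% methylcellulose in water. Inactivity = any minute with no infrared beam breaks. Per-animal difference between inactivity 15:00–19:00 post-dose and the same 4 h during habituation 24 h earlier. n = 6; one-way ANOVA with Dunnett's test versus vehicle.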

Data set [9] in a line: Ratio of drug level in brain to blood in C57BL/6 mouse at 3 mg/kg, po after 15 mins. Set-up: dose 3 mg/kg, route oral. Type of data set: ADME, organism-based. A digest of the protocol:
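Male C57BL/6 mice (20–30 g), cassette dosing of up to five compounds plus a reference. Blood and brain collected 15 min post-dose, n = 3. Brain homogenised in 2 mM KH2PO4 and extracted with acetonitrile. LC/MS/MS quantitation; mean brain/blood ratio.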

In data set [10] the test system is Mus musculus. As to the kind of experiment: Induction of sleep in C57BL/6 mouse assessed as increased rapid eye movement sleep proportion at 50 mg/kg, po measured during 1 hr by EEG/EMG analysis relative to vehicle-treated control. It counts as functional, organism-based. The arrangement: dose 50 mg/kg. Summed up: as §1
Data set [11] is described as follows: Total blood clearance in C57BL/6 mouse at 1 mg/kg, iv. It counts as ADME, organism-based. Set-up: dose 1 mg/kg, route intravenous. A digest of the protocol:
as §3

The subject of data set [12] is Mus musculus. As to the kind of experiment: Induction of sleep in C57BL/6 mouse assessed as increase in rapid eye movement at 50 mg/kg, po measured during 1 hr by EEG/EMG analysis relative to vehicle-treated control. Type of data set: functional, organism-based. Set-up: dose 50 mg/kg. A digest of the protocol: (§4)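 Male C57Bl/6 mice with implanted cortical EEG and EMG electrodes, 2-week recovery, 12/12 h light cycle. Vehicle (0.5% methylcellulose, 10 mL/kg po) given on day 2 and compound po on day 3, just before lights off. Recording ran 23 h. 10 s epochs scored as wake, NREM or REM from EEG/EMG plus infrared motility. Each animal served as its own vehicle control.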

The nature of data set [13]: Volume of distribution at steady state in C57BL/6 mouse at 1 mg/kg, iv. Type of data set: ADME, organism-based. The arrangement: dose 1 mg/kg, route intravenous. The note with it: in vivo, read-out: Vdss. A digest of the protocol:
as §3

The nature of data set [14]: AUC (infinity) in C57BL/6 mouse blood at 3 mg/kg, po. Type of data set: ADME, organism-based. The arrangement: time infinity, dose 3 mg/kg, route oral. A digest of the protocol:
as §3

Data set [15] has as its system Mus musculus. The experiment in a line: Induction of sleep in C57BL/6 mouse assessed as rapid eye movement and non-rapid eye movement sleep balance at 50 mg/kg, po measured during 1 hr by EEG/EMG analysis relative to vehicle-treated control. It counts as functional, organism-based. Set-up: dose 50 mg/kg. Summed up:
as §4

The nature of data set [16]: Oral bioavailability in C57BL/6 mouse blood at 3 mg/kg. It counts as ADME, organism-based. A digest of the protocol:
as §3

Data set [17] deals with Mus musculus. As to the kind of experiment: Induction of sleep in C57BL/6 mouse assessed as increase in rapid eye movement at 50 mg/kg, po measured during 4 hrs by EEG/EMG analysis relative to vehicle-treated control. It counts as functional, organism-based. The arrangement: dose 50 mg/kg. A digest of the protocol: as §1

Calls of active or inactive are those of the source. No cut-off for these calls is given here.

What is called Ki is a dissociation constant, usually derived from enzyme kinetics or from competition with a known ligand. One may read the Cmax as the maximum level reached in the sampled fluid or tissue. The term Kp denotes the ratio of the level in a tissue or fluid to that in plasma or blood. What is called clearance is a measure of how efficiently the substance is removed, as volume per time. Higher therefore signals a high capacity for elimination. As a reminder, the AUC(0-inf) is the area under the concentration-time curve extrapolated to infinity. A higher AUC(0-inf) goes with more exposure. For orientation: bioavailability means dose-corrected exposure relative to a reference, in per cent. A lower bioavailability goes with little systemic uptake. As to `COc1ccnc(N2CCC3(CCCN(Cc4c[nH]c5ccccc45)C3=O)CC2)n1`, the result in the data set on Mus musculus [1], in the data set on Mus musculus [7], in the data set with Mus musculus [8] and in the data set with Mus musculus [10] was Active. Also, in data set [2], the concentration at 1 h was 6.91 µM. The Ki on Orexin receptor type 2 was 58.9 nM; in data set [3], 457 nM. The same compound displayed a Fu with Brain [4] of 0.61%. The compound also returned a Drug uptake in the data set with Brain [5] of 8778 pmol/g. Further, the concentration in data set [6] peaked (Cmax) at 0.864 µM. The partition ratio (Kp) at 0.25 h in data set [9] was 1.1. For the same compound, the clearance in data set [11] worked out at 28 mL/min/kg. Also, the outcome in the data set with Mus musculus [12] and with Mus musculus [15] was inactive. In [13], the Vd was 1.6 L/kg. The same compound had an AUC(0-inf) in data set [14] of 2.09 µM·h. In addition, the bioavailability in data set [16] amounted to 47%.

Regarding `Cc1ccc(-n2nccn2)c(C(=O)N2CCN(c3nc4cc(Cl)ccc4o3)CC[C@H]2C)c1` [SUVOREXANT], the result in the data set with Mus musculus [1], in the data set on Mus musculus [7], in the data set on Mus musculus [8], in the data set on Mus musculus [10] and in the data set on Mus musculus [17] was Active. Moreover, the concentration at 1 h in data set [2] was 10.5 µM. The Ki at Orexin receptor type 2 is 8.71 nM; in data set [3], 1.7 nM. In addition, in the data set with Brain [4], the Fu came out at 0.65%. The compound also yielded a Drug uptake in the data set on Brain [5] of 10329 pmol/g.
